Experimental findings from ChEMBL document CHEMBL1126809, “Effects of solvation on the ionization and conformation of raclopride and other antidopaminergic 6-methoxysalicylamides: insight into the pharmacophore” (J Med Chem, 1993) are described below.

Data set [1] in a line: Dissociation constants determined by potentiometry at 25 degree celsius (phenolic group). The class given is physicochemical. In short, it runs like this: (§1)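 Potentiometric titration at 25 ± 1 °C with ionic strength held at 0.1 M by KCl. Excess HCl added, then back-titrated with 0.01 N NaOH. Curves run in triplicate. pKa derived by non-logarithmic linearization of the titration curve, corrected for dilution during titration.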

Data set [2] in a line: Dissociation constants determined by potentiometry at 25 degree celsius (Amino group). The class given is physicochemical. In short, it runs like this:
as §1

Data set [3] is described as follows: Percent of zwitter ion formed, was determined at pH 7.4. It counts as ADME.
A short description of data set [4]: The isoelectric point (pI) as the arithmetic mean of pKa1 and pKa2. The class given is physicochemical.

Turning to `CCc1cc(CC)c(OC)c(C(=O)NC[C@@H]2CCCN2CC)c1O`, the PKa1 in data set [1] was 7.28. In data set [2], this compound came in with a PKa2 of 9.55. The Z in data set [3] was determined as 56%. Further, the pI in data set [4] was found to be 8.42.
With `CCN1CCC[C@H]1CNC(=O)c1c(O)c(Cl)cc(Cl)c1OC` [RACLOPRIDE], the PKa1 in data set [1] amounted to 5.81. The PKa2 in data set [2] is listed as 9.21. This compound also yielded a Z in data set [3] of 96%. This compound also showed a pI in data set [4] of 7.51.
The compound `CCc1cc(Cl)c(O)c(C(=O)NC[C@@H]2CCCN2CC)c1OC` had a PKa1 in data set [1] of 6.88. In data set [2], this compound displayed a PKa2 of 9.6. In data set [3], this compound registered a Z of 76%. Moreover, the pI in data set [4] is listed as 8.24.
In data set [1], `CCN1CCC[C@H]1CNC(=O)c1c(O)cccc1OC` had a PKa1 of 8.7. Further, in data set [2], the PKa2 came out at 9.56. In data set [3], this compound gave a Z of 5%. The pI in data set [4] was determined as 9.13.
Turning to `CCN1CCC[C@H]1CNC(=O)c1c(OC)ccc(Cl)c1O`, the PKa1 in data set [1] came to 7.13. In data set [2], this compound registered a PKa2 of 9.66. The compound further registered a Z in data set [3] of 65%. In data set [4], this compound returned a pI of 8.4.
As for `CCc1cc(Cl)c(OC)c(C(=O)NC[C@@H]2CCCN2CC)c1O` [ETICLOPRIDE], the PKa1 in data set [1] is given as 6.93. The compound also had a PKa2 in data set [2] of 9.67. Besides, the Z in data set [3] is listed as 74%. In addition, in data set [4], the pI is on record as 8.3.
In the same order, the values of `CCN1CCC[C@H]1CNC(=O)c1c(O)c(Br)cc(Br)c1OC` are 5.94, 9.18, 95% and 7.56.
The compound `CCN1CCC[C@H]1CNC(=O)c1c(OC)ccc([N+](=O)[O-])c1O` had a PKa1 in data set [1] of 5.81. Also, the PKa2 in data set [2] was found to be 9.16. In data set [3], this compound gave a Z of 96%. The pI in data set [4] stood at 7.49.
`COc1c(Cl)cc(Cl)c(O)c1C(=O)NC1CCN(C)CC1` showed a PKa1 in data set [1] of 5.96. In addition, the PKa2 in data set [2] was determined as 9.12. In data set [3], this compound showed a Z of 95%. The pI in data set [4] amounted to 7.54.
For `CCc1ccc(OC)c(C(=O)NC[C@@H]2CCCN2CC)c1O`, in that order: 8.71, 9.57, 5% and 9.14.
